Laboratory results taken from ChEMBL document CHEMBL4689842, “EUbOPEN Chemogenomics Library wave 1” (2021).

System: Fibroblast
Assay: Multiplex assay against human fibroblast
Type: toxicity, cell-based
How it was run: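 With compound added, live cells were imaged on a CQ1 microscope at 37°C and 5% CO2; staining with Hoechst33342, BioTracker Green Microtubule Cytoskeleton Dye, MitoTracker Red and Annexin V Alexa Fluor 680 had been done at seeding. The CellPathfinder machine-learning gating scheme split cells into Hoechst high-intensity objects or normal cells, normal cells into healthy, pyknosed or fragmented nuclei, and pyknosed cells into mitotic or apoptotic. The tubulin, mitochondrial-mass and membrane-permeability phenotypes are per cents of healthy-nucleus cells.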

[1] = 12 h, 1 µM, compound concentration 1 uM, replicate 1
[2] = 12 h, 1 µM, compound concentration 1 uM, replicate 2
[3] = 12 h, 10 µM, compound concentration 10 uM, replicate 1
[4] = 12 h, 10 µM, compound concentration 10 uM, replicate 2
[5] = 24 h, 1 µM, compound concentration 1 uM, replicate 1
[6] = 24 h, 1 µM, compound concentration 1 uM, replicate 2
[7] = 24 h, 10 µM, compound concentration 10 uM, replicate 1
[8] = 24 h, 10 µM, compound concentration 10 uM, replicate 2
[9] = 48 h, 1 µM, compound concentration 1 uM, replicate 1
[10] = 48 h, 1 µM, compound concentration 1 uM, replicate 2
[11] = 48 h, 10 µM, compound concentration 10 uM, replicate 1
[12] = 48 h, 10 µM, compound concentration 10 uM, replicate 2

`CCCCN(CC)c1nc(C)nc2c1c(C)cn2-c1c(C)cc(C)cc1C.Cl` was tested, and the “Population Apoptotic (%)” value [1] was 63%, the “Population Fragmented Nuclei (%)” value [1] was 23% and the “Population Healthy Nuclei (%)” value [1] was 44%. The “Population Hoechst High Intensity Objects (%)” value [1] was 11%, the “Population Membrane Permeable-Phenotype (%)” value [1] was 27% and the “Population Mitochondria Different-Phenotype (%)” value [1] was 9%. For the same compound, the “Population Mitotic Cells (%)” value [1] was 36%, the “Population Normal (%)” value [1] was 88% and the “Population Pyknosed Nuclei (%)” value [1] was 31%. For the same compound, the “Population Tubulin-Different-Phenotype (%)” value [1] was 46%, the “Total Cell Count” value [1] was 108 and the “Population Apoptotic (%)” value [2] was 55%. The “Population Fragmented Nuclei (%)” value [2] was 13%, the “Population Healthy Nuclei (%)” value [2] was 77% and the “Population Hoechst High Intensity Objects (%)” value [2] was 3%. The “Population Membrane Permeable-Phenotype (%)” value [2] was 5%, the “Population Mitochondria Different-Phenotype (%)” value [2] was 8% and the “Population Mitotic Cells (%)” value [2] was 44%. The “Population Normal (%)” value [2] was 96%, the “Population Pyknosed Nuclei (%)” value [2] was 9% and the “Population Tubulin-Different-Phenotype (%)” value [2] was 14%. For the same compound, the “Total Cell Count” value [2] was 95, the “Population Apoptotic (%)” value [3] was 57% and the “Population Fragmented Nuclei (%)” value [3] was 30%. The “Population Healthy Nuclei (%)” value [3] was 37%, the “Population Hoechst High Intensity Objects (%)” value [3] was 13% and the “Population Membrane Permeable-Phenotype (%)” value [3] was 32%. The “Population Mitochondria Different-Phenotype (%)” value [3] was 16%, the “Population Mitotic Cells (%)” value [3] was 42% and the “Population Normal (%)” value [3] was 86%. For the same compound, the “Population Pyknosed Nuclei (%)” value [3] was 31%, the “Population Tubulin-Different-Phenotype (%)” value [3] was 84% and the “Total Cell Count” value [3] was 76. The “Population Apoptotic (%)” value [4] was 20%, the “Population Fragmented Nuclei (%)” value [4] was 9% and the “Population Healthy Nuclei (%)” value [4] was 83%. For the same compound, the “Population Hoechst High Intensity Objects (%)” value [4] was 6%, the “Population Membrane Permeable-Phenotype (%)” value [4] was 4% and the “Population Mitochondria Different-Phenotype (%)” value [4] was 55%. The “Population Mitotic Cells (%)” value [4] was 80%, the “Population Normal (%)” value [4] was 93% and the “Population Pyknosed Nuclei (%)” value [4] was 6%. For the same compound, the “Population Tubulin-Different-Phenotype (%)” value [4] was 19%, the “Total Cell Count” value [4] was 78 and the “Population Apoptotic (%)” value [5] was 57%. For the same compound, the “Population Fragmented Nuclei (%)” value [5] was 30%, the “Population Healthy Nuclei (%)” value [5] was 49% and the “Population Hoechst High Intensity Objects (%)” value [5] was 11%. The “Population Membrane Permeable-Phenotype (%)” value [5] was 21%, the “Population Mitochondria Different-Phenotype (%)” value [5] was 8% and the “Population Mitotic Cells (%)” value [5] was 42%. For the same compound, the “Population Normal (%)” value [5] was 88%, the “Population Pyknosed Nuclei (%)” value [5] was 20% and the “Population Tubulin-Different-Phenotype (%)” value [5] was 36%. For the same compound, the “Total Cell Count” value [5] was 107, the “Population Apoptotic (%)” value [6] was 29% and the “Population Fragmented Nuclei (%)” value [6] was 13%. The “Population Healthy Nuclei (%)” value [6] was 70%, the “Population Hoechst High Intensity Objects (%)” value [6] was 5% and the “Population Membrane Permeable-Phenotype (%)” value [6] was 3%. The “Population Mitochondria Different-Phenotype (%)” value [6] was 6%, the “Population Mitotic Cells (%)” value [6] was 70% and the “Population Normal (%)” value [6] was 94%. The “Population Pyknosed Nuclei (%)” value [6] was 15%, the “Population Tubulin-Different-Phenotype (%)” value [6] was 7% and the “Total Cell Count” value [6] was 116. The “Population Apoptotic (%)” value [7] was 73%, the “Population Fragmented Nuclei (%)” value [7] was 30% and the “Population Healthy Nuclei (%)” value [7] was 47%. For the same compound, the “Population Hoechst High Intensity Objects (%)” value [7] was 26%, the “Population Membrane Permeable-Phenotype (%)” value [7] was 14% and the “Population Mitochondria Different-Phenotype (%)” value [7] was 32%. For the same compound, the “Population Mitotic Cells (%)” value [7] was 26%, the “Population Normal (%)” value [7] was 73% and the “Population Pyknosed Nuclei (%)” value [7] was 21%. The “Population Tubulin-Different-Phenotype (%)” value [7] was 88%, the “Total Cell Count” value [7] was 97 and the “Population Apoptotic (%)” value [8] was 25%. For the same compound, the “Population Fragmented Nuclei (%)” value [8] was 8%, the “Population Healthy Nuclei (%)” value [8] was 80% and the “Population Hoechst High Intensity Objects (%)” value [8] was 4%. For the same compound, the “Population Membrane Permeable-Phenotype (%)” value [8] was 3%, the “Population Mitochondria Different-Phenotype (%)” value [8] was 54% and the “Population Mitotic Cells (%)” value [8] was 75%. The “Population Normal (%)” value [8] was 95%, the “Population Pyknosed Nuclei (%)” value [8] was 11% and the “Population Tubulin-Different-Phenotype (%)” value [8] was 21%. The “Total Cell Count” value [8] was 74, the “Population Apoptotic (%)” value [9] was 50% and the “Population Fragmented Nuclei (%)” value [9] was 24%. For the same compound, the “Population Healthy Nuclei (%)” value [9] was 61%, the “Population Hoechst High Intensity Objects (%)” value [9] was 16% and the “Population Membrane Permeable-Phenotype (%)” value [9] was 13%. For the same compound, the “Population Mitochondria Different-Phenotype (%)” value [9] was 6%, the “Population Mitotic Cells (%)” value [9] was 50% and the “Population Normal (%)” value [9] was 83%. For the same compound, the “Population Pyknosed Nuclei (%)” value [9] was 14%, the “Population Tubulin-Different-Phenotype (%)” value [9] was 32% and the “Total Cell Count” value [9] was 118. For the same compound, the “Population Apoptotic (%)” value [10] was 100%, the “Population Fragmented Nuclei (%)” value [10] was 26% and the “Population Healthy Nuclei (%)” value [10] was 71%. For the same compound, the “Population Hoechst High Intensity Objects (%)” value [10] was 6%, the “Population Membrane Permeable-Phenotype (%)” value [10] was 6% and the “Population Mitochondria Different-Phenotype (%)” value [10] was 4%. The “Population Mitotic Cells (%)” value [10] was 0%, the “Population Normal (%)” value [10] was 93% and the “Population Pyknosed Nuclei (%)” value [10] was 2%. The “Population Tubulin-Different-Phenotype (%)” value [10] was 46%, the “Total Cell Count” value [10] was 93 and the “Population Apoptotic (%)” value [11] was 75%. For the same compound, the “Population Fragmented Nuclei (%)” value [11] was 43%, the “Population Healthy Nuclei (%)” value [11] was 51% and the “Population Hoechst High Intensity Objects (%)” value [11] was 20%. The “Population Membrane Permeable-Phenotype (%)” value [11] was 13%, the “Population Mitochondria Different-Phenotype (%)” value [11] was 18% and the “Population Mitotic Cells (%)” value [11] was 25%. For the same compound, the “Population Normal (%)” value [11] was 79%, the “Population Pyknosed Nuclei (%)” value [11] was 4% and the “Population Tubulin-Different-Phenotype (%)” value [11] was 60%. The “Total Cell Count” value [11] was 104, the “Population Apoptotic (%)” value [12] was 66% and the “Population Fragmented Nuclei (%)” value [12] was 46%. For the same compound, the “Population Healthy Nuclei (%)” value [12] was 50%, the “Population Hoechst High Intensity Objects (%)” value [12] was 12% and the “Population Membrane Permeable-Phenotype (%)” value [12] was 20%. For the same compound, the “Population Mitochondria Different-Phenotype (%)” value [12] was 10%, the “Population Mitotic Cells (%)” value [12] was 33% and the “Population Normal (%)” value [12] was 87%. For the same compound, the “Population Pyknosed Nuclei (%)” value [12] was 3%, the “Population Tubulin-Different-Phenotype (%)” value [12] was 89% and the “Total Cell Count” value [12] was 189.
